Laboratory results: ChEMBL document CHEMBL1133526, “Molecular simplification of 1,4-diazabicyclo[4.3.0]nonan-9-ones gives piperazine derivatives that maintain high nootropic activity” (2000)
“And” between values parts separate entries of the source, which are not always exact repeats. Equal entries are not always repeated.

Legend:
Format in all cases: functional
Mus musculus [1] = species: Mus musculus; assay: (§1) Change in entry latency expressed as [(entry latency on day 2)-(entry latency on day 1)]
Mus musculus [2] = assay: Minimum effective dose administered subcutaneously in mouse passive avoidance test; settings: sc, read-out: MED
How it was run: (§2)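 Mouse passive avoidance with scopolamine-induced amnesia (1.5 mg/kg ip after training; 40 cm fall into 10 °C water as punishment). Compounds are given sc in 1:10 dilution steps 20 min before training, in saline or DMSO/H2O. […] Piracetam is the ip reference.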

Mus musculus [3] = assay: Nootropic effect of the compound, when administered subcutaneously, on mouse passive Avoidance test, using Scopolamine as Amnesic drug on 1 st day
Mus musculus [4] = assay: Nootropic effect of the compound, when administered subcutaneously, on mouse passive Avoidance test, using Scopolamine as Amnesic drug on 2 nd day
Mus musculus [5] = assay: Minimum effective dose administered intraperitoneally in mouse passive avoidance test; settings: ip, read-out: MED
Mus musculus [6] = species: Mus musculus; assay: as §1; remark: listed apart in the source
How it was run: (§3)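 Mouse passive avoidance test using a light/dark box. Entering the dark side drops the mouse 40 cm into 10 °C water. Training is on day 1 and retention 24 h later. Test drug is given sc 20 min before training, in saline or DMSO/H2O vehicle. […] Mice not entering within 60 s are excluded. Retention latency is capped at 120 s. Δ = day 2 − day 1 latency.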

Mus musculus [7] = assay: Minimum effective dose administered subcutaneously in mouse, activity given with reference to piracetam; settings: for minimal effective dose: Mus musculus, sc, read-out: MED; how it was run: as §2
Mus musculus [8] = assay: Nootropic effect of the compound, when administered subcutaneously, on mouse passive Avoidance test, using Scopolamine as Amnesic drug on 2nd day; how it was run: as §3
Mus musculus [9] = species: Mus musculus; assay: Change in entry latency expressed as [(latency on day 2)-(latency on day 1)]; how it was run: as §3
Mus musculus [10] = assay: Effect of 0.1 mg/kg compound, when administered intraperitoneally along with saline, on Amnesia in mouse passive Avoidance test on 1st day; settings: route intraperitoneal
How it was run: (§4)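 Mouse passive avoidance without an amnesic agent. Compound is given ip at 0.1 mg/kg 20 min before training, followed by saline. Entry latency into the dark compartment (punishment: 40 cm fall into 10 °C water) is recorded on day 1 and in retention 24 h later, capped at 120 s. Compared with saline controls.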

Mus musculus [11] = assay: Effect of 0.1 mg/kg compound, when administered intraperitoneally along with saline, on Amnesia in mouse passive Avoidance test on 2nd day; settings: route intraperitoneal; how it was run: as §4
Mus musculus [12] = assay: Effect of 0.1 mg/kg compound, when administered intraperitoneally, on Amnesia induced by Baclofen (2 mg/Kg ip) in mouse passive Avoidance test on 1st day; settings: route intraperitoneal
How it was run: (§5)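 Mouse passive avoidance. Compound is given ip 20 min before training. Diphenhydramine (20 mg/kg ip) or baclofen (2 mg/kg ip) is injected immediately after training. Entry latency into the dark, water-pitfall compartment is measured on day 1 and 24 h later, capped at 120 s. Compared with amnesic-only mice.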

Mus musculus [13] = assay: Effect of 0.1 mg/kg compound, when administered intraperitoneally, on Amnesia induced by Baclofen (2 mg/Kg ip) in mouse passive Avoidance test on 2nd day; settings: route intraperitoneal; how it was run: as §5
Mus musculus [14] = assay: Effect of 0.1 mg/kg compound, when administered intraperitoneally, on Amnesia induced by Clonidine (0.125 mg/Kg ip) in mouse passive Avoidance test on 2 nd day; settings: route intraperitoneal
How it was run: (§6)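 Mouse passive avoidance. Compound is given ip 20 min before training. Clonidine (0.125 mg/kg ip) is injected 60 min before training. Entry latency into the dark compartment (40 cm fall into 10 °C water) is measured on day 1 and 24 h later, capped at 120 s. Compared with clonidine-only mice.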

Mus musculus [15] = assay: Effect of 0.1 mg/kg compound, when administered intraperitoneally, on Amnesia induced by diphenhydramine (20 mg/Kg) in mouse passive Avoidance test on 2 nd day; settings: route intraperitoneal; how it was run: as §5
Mus musculus [16] = assay: Effect of 0.1 mg/kg compound, when administered intraperitoneally, on Amnesia induced by diphenhydramine (20 mg/Kg) in mouse passive Avoidance test on 1st day; settings: route intraperitoneal; how it was run: as §5
Mus musculus [17] = assay: Effect of 0.1 mg/kg compound, when administered intraperitoneally, on Amnesia induced Clonidine (0.125 mg/kg) in mouse passive Avoidance test on 1st day; settings: route intraperitoneal; how it was run: as §6
Mus musculus [18] = assay: Nootropic effect of the compound, when administered subcutaneously, on mouse passive Avoidance test, using Scopolamine as Amnesic drug on 2 nd day; dose is limited by solubility problems; how it was run: as §3
Mus musculus [19] = assay: Minimum effective dose administered subcutaneously in mouse, activity given with reference to piracetam, dose administered is limited by solubility problems; settings: sc, read-out: MED; how it was run: as §2
Mus musculus [20] = assay: Effect of 0.1 mg/kg compound in the presence of saline on Amnesia in mouse passive Avoidance test on 1st day; how it was run: as §4
Mus musculus [21] = assay: Effect of 0.1 mg/kg compound in the presence of saline on Amnesia in mouse passive Avoidance test on 2nd day, ip; settings: route intraperitoneal; how it was run: as §4
Mus musculus [22] = assay: Effect of 0.1 mg/kg compound on Amnesia induced by Baclofen (2 mg/Kg ip) in mouse passive Avoidance test on 1 st day at 0.1 mg/kg, ip; how it was run: as §5
Mus musculus [23] = assay: Effect of 0.1 mg/kg compound on Amnesia induced by diphenhydramine (20 mg/Kg) in mouse passive Avoidance test on 1st day (no. of animals = 12); how it was run: as §5
Mus musculus [24] = assay: Effect of 0.1 mg/kg compound on Amnesia induced by diphenhydramine (20 mg/Kg) in mouse passive Avoidance test on 1st day; (no. of animals = 11); how it was run: as §5
Mus musculus [25] = assay: Effect of 0.1 mg/kg compound on Amnesia induced by diphenhydramine (20 mg/Kg) in mouse passive Avoidance test on 2 nd day (no. of animals = 11); how it was run: as §5
Mus musculus [26] = assay: Effect of 0.1 mg/kg compound on Amnesia induced by diphenhydramine (20 mg/Kg) in mouse passive Avoidance test on 2 nd day (no. of animals = 12); how it was run: as §5
Mus musculus [27] = assay: Effect of compound on Amnesia induced Clonidine (0.125 mg/kg) in mouse passive Avoidance test on 1st day at 0.1 mg/kg, ip; settings: route intraperitoneal; how it was run: as §6
Mus musculus [28] = assay: Effect of compound on Amnesia induced Clonidine (0.125 mg/kg) in mouse passive Avoidance test on 2 nd day at 0.1 mg/kg, ip; settings: route intraperitoneal; how it was run: as §6
Mus musculus [29] = assay: Effect of compound on Amnesia induced by Baclofen (2 mg/Kg ip) in mouse passive Avoidance test on 2 nd day at 0.1 mg/kg, ip; settings: route intraperitoneal; how it was run: as §5

Structure (SMILES) | minimal effective dose (Mus musculus [2]) | Entry latency (Mus musculus [3]) | Entry latency (Mus musculus [4]) | Change in entry latency (Mus musculus [6]) | minimal effective dose (Mus musculus [7]) | also measured
CCC(=O)N1CCN(S(=O)(=O)c2ccc(C)cc2)CC1 | 10 mg/kg | 16.6 s | 88.6 s |  |  | Entry latency (Mus musculus [1]): 72 s
CN1C2CC(OC(=O)C(CO)c3ccccc3)CC1C1OC12.NC(=O)CN1CCCC1=O (stereo unspecified) |  | 17.6 s | 108.8 s |  |  | Entry latency (Mus musculus [1]): 91.2 s; minimal effective dose (Mus musculus [5]): 30 mg/kg
CCC(=O)N1CCN(C(=O)c2ccc(F)cc2)CC1 |  | 16.9 s | 77.1 s | 60.2 s | 30 mg/kg | 
CCC(=O)N1CCN(S(=O)(=O)c2ccc(Cl)cc2)CC1 | > 0.1 mg/kg |  |  |  |  | 
CCC(=O)N1CCN(Cc2ccccc2)CC1 |  | 12.8 s |  | 81.1 s | 10 mg/kg | Entry latency (Mus musculus [8]): 93.9 s
CCCN1CCN(S(=O)(=O)c2ccc(F)cc2)CC1 |  | 15.3 s | 96.7 s | 81.4 s | 1 mg/kg | 
CC(=O)N1CCN(S(=O)(=O)c2ccccc2)CC1 |  | 17.5 s | 104 s |  | 0.01 mg/kg | Entry latency (Mus musculus [1]): 86.5 s
CC1C[C@@H]2CN(C(=O)c3ccccc3)CCN2C1=O (stereo in doubt; exo) |  |  |  |  |  | MED (Mus musculus [7]): 1 mg/kg
CCCC(=O)N1CCN(C(=O)c2ccccc2)CC1 |  | 13.8 s | 103.6 s | 89.8 s | 1 mg/kg | 
CCC(=O)N1CCN(S(=O)(=O)c2ccccc2)CC1 | 0.1 mg/kg | 19 s | 132 s |  |  | Entry latency (Mus musculus [1]): 113 s
CCCC(=O)N1CCN(S(=O)(=O)c2ccccc2)CC1 | 1 mg/kg | 15 s | 85.4 s | 70.4 s |  | 
CCC(=O)N1CCN(S(=O)(=O)c2ccc(F)cc2)CC1 | 0.01 mg/kg | 15.9 s | 90.6 s |  |  | Entry latency (Mus musculus [1]): 74.7 s
CCCCCC(=O)N1CCN(S(=O)(=O)c2ccc(F)cc2)CC1 | 1 mg/kg | 16.6 s | 81.5 s |  |  | Entry latency (Mus musculus [1]): 64.9 s
O=C1CCC2CN(S(=O)(=O)c3ccc(F)cc3)CCN12 (stereo unspecified) |  |  |  | 80.2 s and 64.1 s and 66.7 s |  | Change in entry latency (Mus musculus [9]): 79.6 s; Entry latency (Mus musculus [10]): 14.3 s; Entry latency (Mus musculus [11]): 94.5 s; Entry latency (Mus musculus [12]): 12.3 s; Entry latency (Mus musculus [13]): 76.4 s; Entry latency (Mus musculus [14]): 81.2 s; Entry latency (Mus musculus [15]): 95.2 s; Entry latency (Mus musculus [16]): 15.6 s; Entry latency (Mus musculus [17]): 14.5 s
CN1[C@@H]2C[C@@H](OC(=O)[C@H](CO)c3ccccc3)C[C@H]1[C@@H]1O[C@@H]12 [SCOPOLAMINE] |  |  |  |  |  | minimal effective dose (Mus musculus [5]): 1.5 mg/kg
CC(=O)N1CCN(S(=O)(=O)c2ccc(F)cc2)CC1C (stereo unspecified) | 0.1 mg/kg | 16.6 s | 99.2 s |  |  | 
CC(=O)N1CCN(S(=O)(=O)c2ccc(F)cc2)CC1 |  | 19.8 s | 89 s |  | 0.01 mg/kg | Entry latency (Mus musculus [1]): 69.2 s
CC(=O)N1CCN(C(=O)c2ccccc2)CC1 |  | 11.3 s |  | 107.7 s | 10 mg/kg | Entry latency (Mus musculus [18]): 119 s
CC(=O)N1CCN(C(=O)c2ccc(F)cc2)CC1 |  | 17.5 s | 91.1 s | 72.6 s | 10 mg/kg | 
CC1C[C@@H]2CN(C(=O)c3ccccc3)CCN2C1=O (stereo in doubt; endo) |  |  |  |  | 1 mg/kg | 
CCC(=O)N1CCN(S(=O)(=O)c2ccc(OC)cc2)CC1 |  |  |  |  |  | minimal effective dose (Mus musculus [19]): > 1 mg/kg
CCC(=O)N1CCN(C(=O)c2ccc(OC)cc2)CC1 |  | 17.6 s | 96.1 s | 78.5 s | 10 mg/kg | 
CCCC(=O)N1CCN(C(=O)c2ccc(F)cc2)CC1 |  | 19.8 s | 112 s | 92.2 s | 10 mg/kg | 
CCC(=O)N1CCN(C(=O)c2ccc([N+](=O)[O-])cc2)CC1 |  | 18.8 s | 104.3 s | 85.5 s | 1 mg/kg | 
CCC(=O)N1CCN(C(=O)c2ccc(C)cc2)CC1 |  |  |  |  |  | minimal effective dose (Mus musculus [19]): > 1 mg/kg
CCC(=O)N1CCN(C(=O)c2ccc(Cl)cc2)CC1 |  |  |  |  |  | minimal effective dose (Mus musculus [19]): > 1 mg/kg
CCCC(=O)N1CCN(S(=O)(=O)c2ccc(F)cc2)CC1 | > 10 mg/kg |  |  |  |  | 
CCCCC(=O)N1CCN(S(=O)(=O)c2ccc(F)cc2)CC1 | > 0.1 mg/kg |  |  |  |  | 
CCC(=O)N1CCN(C(=O)c2ccccc2)CC1 |  | 20.5 s | 91.5 s | 71 s and 69.1 s and 68.5 s and 67 s | 0.001 mg/kg | Change in entry latency (Mus musculus [9]): 56 s and 63.8 s; Entry latency (Mus musculus [20]): 17.2 s; Entry latency (Mus musculus [21]): 86.3 s; Entry latency (Mus musculus [22]): 17.2 s; Entry latency (Mus musculus [23]): 14.4 s; Entry latency (Mus musculus [24]): 15.8 s; Entry latency (Mus musculus [25]): 84.3 s; Entry latency (Mus musculus [26]): 81.4 s; Entry latency (Mus musculus [27]): 15 s; Entry latency (Mus musculus [28]): 78.8 s; Entry latency (Mus musculus [29]): 73.2 s
CCC(=O)N1CCN(S(=O)(=O)c2ccc([N+](=O)[O-])cc2)CC1 |  |  |  |  |  | minimal effective dose (Mus musculus [19]): > 0.1 mg/kg
